Tests used:
[1] = target: Serine/threonine-protein kinase Chk1 (Homo sapiens, UniProt O14757); assay: Inhibition of human CHK1
[2] = target: Serine/threonine-protein kinase Nek7 (Homo sapiens) (UniProt Q8TDX7); assay: Inhibition of human NEK7 at 10 uM relative to control
[3] = target: Tyrosine-protein kinase JAK3 (Homo sapiens, UniProt P52333); assay: Inhibition of human JAK3
Rattus norvegicus [4] = species on record: Rattus norvegicus; assay: Inhibition of rat AMPK at 10 uM relative to control
[5] = target: Serine/threonine-protein kinase PLK1 (Homo sapiens, UniProt P53350); assay: Inhibition of human PLK
Sequence of Serine/threonine-protein kinase PLK1 (P53350 whole entry): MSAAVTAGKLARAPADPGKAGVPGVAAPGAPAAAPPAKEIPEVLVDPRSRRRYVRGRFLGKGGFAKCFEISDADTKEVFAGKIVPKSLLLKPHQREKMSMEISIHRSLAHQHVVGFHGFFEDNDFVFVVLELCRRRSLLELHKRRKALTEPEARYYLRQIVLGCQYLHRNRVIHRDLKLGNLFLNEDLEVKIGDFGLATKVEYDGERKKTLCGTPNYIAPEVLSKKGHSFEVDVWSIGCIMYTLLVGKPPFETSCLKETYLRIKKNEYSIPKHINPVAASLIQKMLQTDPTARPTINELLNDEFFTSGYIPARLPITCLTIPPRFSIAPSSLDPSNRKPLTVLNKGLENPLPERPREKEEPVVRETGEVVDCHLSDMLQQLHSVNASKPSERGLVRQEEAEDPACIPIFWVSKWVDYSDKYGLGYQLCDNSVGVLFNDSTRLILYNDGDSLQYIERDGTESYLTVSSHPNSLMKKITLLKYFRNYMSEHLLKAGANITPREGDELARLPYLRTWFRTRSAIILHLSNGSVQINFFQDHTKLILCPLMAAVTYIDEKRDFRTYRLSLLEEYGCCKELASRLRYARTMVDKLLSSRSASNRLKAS

[6] = Plasma concentration in Sprague-Dawley rat hyperinsulinemic-euglycemic glucose clamp model at […], iv for 2 mins followed by 50 ug/kg/min, iv for 28 mins; assay type: ADME, organism-based; details: time 30 min
How it was run: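 Plasma drug levels were sampled during the drug-infusion clamp period (Clamp2) in anesthetized rats under a human-insulin hyperinsulinemic–euglycemic clamp. I.v. regimens were 1000 μg kg−1 + 50 μg kg min−1 or 6000 μg kg−1 + 300 μg kg min−1; mean ± SEM, n = 4–5/group.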

[7] = Toxicity in Sprague-Dawley rat assessed as change in blood pressure at 1000 ug/kg, iv for 2 mins followed by 50 ug/kg/min, iv for 28 mins; assay type: organism-based; details: in vivo, 1 mg/kg, 0.5 h, time 30 min
How it was run: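 Blood pressure was monitored in anesthetized rats during hyperinsulinemic–euglycemic clamps. There was an initial control period, then i.v. drug at 1000 μg kg−1 + 50 μg kg min−1 or 6000 μg kg−1 + 300 μg kg min−1. Heart rate was also recorded.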

[8] = Elimination half life in human at 40.5 to 455.8 mg, iv administered for 3 hrs via infusion by LC-MS/MS analysis; assay type: ADME, organism-based; details: in vivo, dose 40.5-455.8 mg, read-out: beta t1/2
How it was run: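 Randomized, double-blind, placebo-controlled single ascending-dose study in healthy male volunteers aged 18–36. Each subject received a 3-h i.v. infusion (0.9–455.8 mg). Plasma levels were measured by protein precipitation and LC-MS/MS (LLOQ 0.005 μm), with non-compartmental PK analysis. Half-life was calculated only for the four highest dose groups. The 3-h sample was taken as Css.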

[9] = target: Serine/threonine-protein kinase mTOR (Homo sapiens, UniProt P42345); assay: Inhibition of mTOR (unknown origin)
[10] = target: Lymphokine-activated killer T-cell-originated protein kinase (Homo sapiens) (UniProt Q96KB5); assay: Inhibition of human PBK at 10 uM relative to control
[11] = target: Dual specificity tyrosine-phosphorylation-regulated kinase 3 (Homo sapiens) (UniProt O43781); assay: Inhibition of human DYRK3 phosphorylation at 10 uM relative to control
[12] = target: Serine/threonine-protein kinase N2 (Homo sapiens) (UniProt Q16513); assay: Inhibition of human PRK2 at 10 uM relative to control
[13] = target: 3-phosphoinositide-dependent protein kinase 1 (Homo sapiens) (UniProt O15530); assay: Inhibition of human PDPK1 at 10 uM relative to control
Sequence of 3-phosphoinositide-dependent protein kinase 1 (Homo sapiens) (O15530 whole entry): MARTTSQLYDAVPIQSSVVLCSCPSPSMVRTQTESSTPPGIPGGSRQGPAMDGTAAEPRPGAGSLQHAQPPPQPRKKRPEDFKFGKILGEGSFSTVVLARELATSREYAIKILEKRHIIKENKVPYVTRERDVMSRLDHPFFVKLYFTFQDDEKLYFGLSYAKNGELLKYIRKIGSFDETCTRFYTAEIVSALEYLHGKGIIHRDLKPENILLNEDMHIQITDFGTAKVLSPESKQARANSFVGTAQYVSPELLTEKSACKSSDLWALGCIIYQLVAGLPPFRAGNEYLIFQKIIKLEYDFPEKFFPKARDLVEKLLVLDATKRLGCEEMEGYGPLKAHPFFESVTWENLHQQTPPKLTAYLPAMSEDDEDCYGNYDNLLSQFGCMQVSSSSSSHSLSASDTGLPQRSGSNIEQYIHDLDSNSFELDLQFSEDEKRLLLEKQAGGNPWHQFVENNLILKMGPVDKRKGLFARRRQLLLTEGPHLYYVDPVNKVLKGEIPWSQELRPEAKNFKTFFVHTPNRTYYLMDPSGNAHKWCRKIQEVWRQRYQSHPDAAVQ

[14] = target: Serine/threonine-protein kinase Nek6 (Homo sapiens) (UniProt Q9HC98); assay: Inhibition of human NEK6 at 10 uM relative to control
[15] = target: Myosin light chain kinase, smooth muscle (Homo sapiens) (UniProt Q15746); assay: Inhibition of human smMLCK at 10 uM relative to control
Sequence of Myosin light chain kinase, smooth muscle (Homo sapiens) (Q15746 whole entry): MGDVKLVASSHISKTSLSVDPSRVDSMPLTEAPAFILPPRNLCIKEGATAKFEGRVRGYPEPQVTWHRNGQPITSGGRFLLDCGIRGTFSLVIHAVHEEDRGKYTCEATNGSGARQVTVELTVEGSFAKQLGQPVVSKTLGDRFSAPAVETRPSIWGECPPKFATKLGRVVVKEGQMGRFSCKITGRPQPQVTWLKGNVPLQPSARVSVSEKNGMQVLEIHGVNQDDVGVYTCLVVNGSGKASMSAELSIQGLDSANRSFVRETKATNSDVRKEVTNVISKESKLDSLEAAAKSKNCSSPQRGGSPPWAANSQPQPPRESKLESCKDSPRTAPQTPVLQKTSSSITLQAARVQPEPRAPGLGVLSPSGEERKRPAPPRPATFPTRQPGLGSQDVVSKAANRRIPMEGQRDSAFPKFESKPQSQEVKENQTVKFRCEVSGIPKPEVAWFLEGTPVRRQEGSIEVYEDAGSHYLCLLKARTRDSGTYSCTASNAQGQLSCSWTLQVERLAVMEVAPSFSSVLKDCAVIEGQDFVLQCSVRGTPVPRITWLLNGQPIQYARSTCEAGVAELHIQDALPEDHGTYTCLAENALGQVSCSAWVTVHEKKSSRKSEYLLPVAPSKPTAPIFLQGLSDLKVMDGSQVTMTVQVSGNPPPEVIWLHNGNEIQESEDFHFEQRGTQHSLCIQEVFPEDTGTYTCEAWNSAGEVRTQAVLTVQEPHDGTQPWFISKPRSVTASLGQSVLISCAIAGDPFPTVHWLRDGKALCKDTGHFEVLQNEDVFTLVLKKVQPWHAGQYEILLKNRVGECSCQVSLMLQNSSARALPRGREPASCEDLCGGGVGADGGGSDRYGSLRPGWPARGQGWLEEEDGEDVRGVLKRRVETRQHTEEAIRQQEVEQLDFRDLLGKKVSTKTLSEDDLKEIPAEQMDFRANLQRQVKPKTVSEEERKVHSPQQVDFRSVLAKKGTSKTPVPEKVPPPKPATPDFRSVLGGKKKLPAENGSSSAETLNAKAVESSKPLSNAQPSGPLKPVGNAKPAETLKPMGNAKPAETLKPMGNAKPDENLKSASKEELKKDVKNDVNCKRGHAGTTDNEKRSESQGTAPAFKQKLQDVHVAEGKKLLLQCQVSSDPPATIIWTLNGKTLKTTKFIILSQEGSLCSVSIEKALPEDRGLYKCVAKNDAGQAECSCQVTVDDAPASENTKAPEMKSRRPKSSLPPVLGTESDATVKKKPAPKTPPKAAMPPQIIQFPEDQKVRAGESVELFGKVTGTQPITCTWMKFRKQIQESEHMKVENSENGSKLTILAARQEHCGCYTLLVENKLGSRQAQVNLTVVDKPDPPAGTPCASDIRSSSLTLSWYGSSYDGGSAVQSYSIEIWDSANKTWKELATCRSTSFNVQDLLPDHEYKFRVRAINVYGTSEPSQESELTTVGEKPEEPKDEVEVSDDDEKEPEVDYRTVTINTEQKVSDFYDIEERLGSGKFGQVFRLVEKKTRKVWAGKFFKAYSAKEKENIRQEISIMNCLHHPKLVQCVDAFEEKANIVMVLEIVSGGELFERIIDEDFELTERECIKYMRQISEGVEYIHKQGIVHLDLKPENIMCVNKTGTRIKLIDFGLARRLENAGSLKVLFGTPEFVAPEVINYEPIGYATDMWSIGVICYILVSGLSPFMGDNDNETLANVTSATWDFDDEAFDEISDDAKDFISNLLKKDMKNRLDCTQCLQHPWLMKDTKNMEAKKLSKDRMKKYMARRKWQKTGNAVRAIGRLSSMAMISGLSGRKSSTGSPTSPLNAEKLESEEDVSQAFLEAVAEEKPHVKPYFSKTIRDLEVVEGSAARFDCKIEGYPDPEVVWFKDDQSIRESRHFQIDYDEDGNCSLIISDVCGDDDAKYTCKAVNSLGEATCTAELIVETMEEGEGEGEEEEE

[16] = target: Serine/threonine-protein kinase PAK 1 (Homo sapiens, UniProt Q13153); assay: Inhibition of human PAK1
[17] = target: Proto-oncogene tyrosine-protein kinase Src (Homo sapiens, UniProt P12931); assay: Inhibition of human src
Sequence of Proto-oncogene tyrosine-protein kinase Src (P12931 2-536 limits assumed): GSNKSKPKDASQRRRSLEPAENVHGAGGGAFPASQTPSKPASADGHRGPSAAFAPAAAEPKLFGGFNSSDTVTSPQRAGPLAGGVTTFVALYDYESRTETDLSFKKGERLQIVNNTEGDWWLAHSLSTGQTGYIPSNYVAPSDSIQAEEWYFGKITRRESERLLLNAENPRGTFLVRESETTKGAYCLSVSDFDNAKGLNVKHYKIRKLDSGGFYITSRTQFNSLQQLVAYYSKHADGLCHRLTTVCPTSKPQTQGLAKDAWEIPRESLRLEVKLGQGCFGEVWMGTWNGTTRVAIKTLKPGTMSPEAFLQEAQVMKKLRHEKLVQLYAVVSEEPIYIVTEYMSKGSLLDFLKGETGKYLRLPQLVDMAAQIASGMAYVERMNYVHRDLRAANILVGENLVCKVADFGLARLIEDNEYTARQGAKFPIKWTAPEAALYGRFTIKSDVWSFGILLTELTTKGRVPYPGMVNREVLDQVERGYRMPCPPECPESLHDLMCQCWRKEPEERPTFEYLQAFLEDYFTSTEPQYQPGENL

Rattus norvegicus [18] = assay: Insulin sensitizing activity in Sprague-Dawley rat hyperinsulinemic-euglycemic glucose clamp model assessed as glucose level during infusion of human insulin at 6000 ug/kg/min, iv for 2 mins followed by 300 ug/kg/min, iv for 28 mins measured during clamp 1 by colorimetry (reference value: 8.4 +/- 0.8 mM); assay type: functional; details: time 30 min, 0.5 h
How it was run: (§1)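 Anesthetized rats; hyperinsulinemic–euglycemic clamp with human insulin infused. A baseline clamp (Clamp1) was followed by a second clamp (Clamp2) with vehicle or drug i.v. The drug was given as a low dose (1000 μg kg−1 + 50 μg kg min−1) or a high dose (6000 μg kg−1 + 300 μg kg min−1). Steady-state glucose infusion rate for euglycemia was recorded, with plasma glucose, human insulin and total insulin; mean ± SEM, n = 4–5/group.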

[19] = target: Maternal embryonic leucine zipper kinase (Homo sapiens) (UniProt Q14680); assay: Inhibition of human MELK at 10 uM relative to control
[20] = Plasma concentration in human at 0.9 to 13.5 mg, iv administered for 3 hrs via infusion by LC-MS/MS analysis; assay type: ADME, organism-based; details: dose 0.9-13.5 mg
How it was run: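 Randomized, double-blind, placebo-controlled single ascending dose study in healthy males aged 18–36, given a 3-h i.v. infusion. Plasma drug was measured by protein precipitation then LC-MS/MS, with non-compartmental PK analysis. The 3-h end-of-infusion sample was taken as steady-state concentration; mean, n = 6/dose.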

[21] = target: Mitogen-activated protein kinase 12 (Homo sapiens) (UniProt P53778); assay: Inhibition of human MAPK12 at 10 uM relative to control
[22] = target: Mitogen-activated protein kinase 13 (Homo sapiens) (UniProt O15264); assay: Inhibition of human MAPK13 at 10 uM relative to control
[23] = target: Serine/threonine-protein kinase Sgk1 (Homo sapiens) (UniProt O00141); assay: Inhibition of human SGK at 10 uM relative to control
[24] = Toxicity in Sprague-Dawley rat hyperinsulinemic-euglycemic glucose clamp model assessed as increase in blood pressure at 6000 ug/kg/min, iv for 2 mins followed by 300 ug/kg/min, iv for 28 mins; assay type: organism-based; details: in vivo, 0.5 h, time 30 min
How it was run: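 Anesthetized rats underwent two consecutive hyperinsulinemic–euglycemic clamps with human insulin infusion: a baseline Clamp1, then Clamp2 with vehicle or AZD6482 i.v. (n = 4–5/group). Blood pressure and heart rate were followed during control periods and after drug administration. Steady-state glucose infusion rate maintained euglycemia.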

Rattus norvegicus [25] = assay: Insulin sensitizing activity in Sprague-Dawley rat hyperinsulinemic-euglycemic glucose clamp model assessed as human insulin level during infusion of human insulin at 6000 ug/kg/min, iv for 2 mins followed by 300 ug/kg/min, iv for 28 mins measured during clamp 1 (reference value: 1.7 +/- 0.1 nM); assay type: functional; details: time 30 min, 0.5 h; how it was run: as §1
[26] = Protein binding in dog plasma assessed as unbound fraction; assay type: ADME, cell-free, Canis lupus familiaris
[27] = Inhibition of PI3Kbeta in Beagle dog whole blood assessed as reduction in ADP-induced thrombus formation at 1 uM relative to control; details: Canis lupus familiaris, condition thrombotic disease
[28] = target: Mitogen-activated protein kinase 1 (Mus musculus) (UniProt P63085); assay: Inhibition of mouse MAPK1 at 10 uM relative to control

Sequence of Tyrosine-protein kinase JAK3 (P52333 whole entry): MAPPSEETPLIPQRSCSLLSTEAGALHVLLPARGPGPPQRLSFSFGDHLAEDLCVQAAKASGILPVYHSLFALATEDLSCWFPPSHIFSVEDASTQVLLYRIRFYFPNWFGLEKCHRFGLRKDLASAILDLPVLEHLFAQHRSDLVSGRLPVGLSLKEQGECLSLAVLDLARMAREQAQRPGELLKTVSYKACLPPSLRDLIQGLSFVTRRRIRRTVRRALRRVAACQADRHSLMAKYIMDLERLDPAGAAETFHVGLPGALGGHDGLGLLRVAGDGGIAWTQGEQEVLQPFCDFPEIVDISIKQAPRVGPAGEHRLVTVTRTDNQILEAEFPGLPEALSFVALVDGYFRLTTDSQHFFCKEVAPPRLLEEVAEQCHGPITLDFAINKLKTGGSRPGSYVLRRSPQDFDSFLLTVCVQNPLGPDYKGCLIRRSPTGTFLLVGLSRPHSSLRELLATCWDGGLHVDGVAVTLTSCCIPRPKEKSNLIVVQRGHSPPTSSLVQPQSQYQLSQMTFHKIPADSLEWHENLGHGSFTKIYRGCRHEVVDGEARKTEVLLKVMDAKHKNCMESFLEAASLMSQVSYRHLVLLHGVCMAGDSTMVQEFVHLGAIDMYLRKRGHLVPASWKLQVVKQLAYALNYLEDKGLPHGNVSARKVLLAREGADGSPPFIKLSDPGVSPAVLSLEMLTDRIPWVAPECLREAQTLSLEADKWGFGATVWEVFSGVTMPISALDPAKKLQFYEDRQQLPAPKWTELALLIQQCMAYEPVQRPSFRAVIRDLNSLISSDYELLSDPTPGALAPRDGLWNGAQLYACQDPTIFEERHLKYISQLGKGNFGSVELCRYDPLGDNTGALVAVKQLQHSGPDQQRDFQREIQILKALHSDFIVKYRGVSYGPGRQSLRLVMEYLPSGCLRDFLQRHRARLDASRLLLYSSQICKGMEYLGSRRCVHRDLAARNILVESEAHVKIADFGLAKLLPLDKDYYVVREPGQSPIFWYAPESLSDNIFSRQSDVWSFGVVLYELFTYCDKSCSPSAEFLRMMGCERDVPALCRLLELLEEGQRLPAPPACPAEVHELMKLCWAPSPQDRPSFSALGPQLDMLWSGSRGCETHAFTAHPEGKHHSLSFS
Sequence of Serine/threonine-protein kinase Nek7 (Homo sapiens) (Q8TDX7 whole entry, looked up): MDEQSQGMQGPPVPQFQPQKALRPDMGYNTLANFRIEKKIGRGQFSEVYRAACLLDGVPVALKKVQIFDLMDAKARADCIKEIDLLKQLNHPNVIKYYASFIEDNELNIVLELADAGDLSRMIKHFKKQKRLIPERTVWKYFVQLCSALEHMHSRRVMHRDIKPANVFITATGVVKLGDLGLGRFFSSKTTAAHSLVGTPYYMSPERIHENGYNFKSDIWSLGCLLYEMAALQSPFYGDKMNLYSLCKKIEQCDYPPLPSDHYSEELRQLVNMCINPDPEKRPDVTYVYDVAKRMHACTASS

Cc1cc([C@@H](C)Nc2ccccc2C(=O)O)c2nc(N3CCOCC3)cc(=O)n2c1 [AZD-6482]
IC50 [1]: > 1000 µM | inhibition [2]: 7.1% | IC50 [3]: > 201 µM | inhibition (Rattus norvegicus [4]): 14% | IC50 [5]: 84 µM | concentration at 0.5 h [6]: 2300 nM | Activity [7]: Non-Toxic | half-life [8]: ~20 min | IC50 [9]: 8 µM | inhibition [10]: 6.9% | inhibition [11]: 16% | inhibition [12]: -2.9% | inhibition [13]: 16% | inhibition [14]: 2.5% | inhibition [15]: 2.6% | IC50 [16]: > 336 µM | IC50 [17]: 37 µM | Activity (Rattus norvegicus [18]): 7.6 mM | inhibition [19]: 17% | concentration at 3 h [20]: < 5 nM | inhibition [21]: 3.4% | inhibition [22]: -10% | inhibition [23]: -5.8% | Activity [24]: 15 mmHg | Activity (Rattus norvegicus [25]): 1.9 nM | fraction unbound [26]: 0.1 | inhibition at 1 µM [27]: > 80% | inhibition [28]: 3.6%

— ChEMBL document CHEMBL5678808, “Human target validation of phosphoinositide 3-kinase (PI3K)β: effects on platelets and insulin sensitivity, using AZD6482 a novel PI3Kβ inhibitor” (J Thromb Haemost, 2012)
